From ChEMBL document CHEMBL1250466, “CLEFMA-an anti-proliferative curcuminoid from structure-activity relationship studies on 3,5-bis(benzylidene)-4-piperidones” (Bioorg Med Chem, 2010)
Active and inactive are the calls of the source. The calls are words filed in the database; no cut-off is given here.

How the values were obtained:
[1] = Antiproliferative activity against human H441 cells assessed as decrease of hexosaminidase activity after 24 hrs; type: functional, cell-based; settings: NCI-H441, 24 h
Method in brief: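 H441 (NCI-H441) cells in McCoy's 5A with 5% heat-inactivated FBS, gentamicin 50 μg/ml, 37 °C, 5% CO2; 10×10^3 cells/well seeded, attached overnight. Compounds in DMSO (0.1% final) at 1, 10, 25, 100 μM for 24 h. Hexosaminidase substrate in citrate pH 5, 30 min 37 °C, stopped with glycine/EDTA pH 10.4, A405. Triplicate, repeated at least twice; IC50 from linear or exponential fit of concentration vs activity.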

NCI-H441 [2] = assay: Induction of apoptosis in human H441 cells assessed as caspase 3/7 activation by immunoblotting; type: functional, cell-based
NCI-H441 [3] = assay: Induction of autophagy in human H441 cells assessed as chromatin condensation at 1 to 10 uM after 24 by transmission electron microscopic analysis; type: functional, cell-based
Method in brief: (§1)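 H441 cells exposed 24 h at 1 and 10 μM, then fixed 4 h at room temperature in 0.1 M cacodylate with 4% PFA and 2% glutaraldehyde. Post-fixed in 1% osmium tetroxide 1.5 h, dehydrated through a graded ethanol series, ultrasections stained with Sato's lead. Imaged by transmission electron microscopy at 2500×; untreated cells as controls.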

NCI-H441 [4] = assay: Induction of apoptosis in human H441 cells; type: functional, cell-based
PC-3 = assay: Antiproliferative activity against human PC3 cells assessed as decrease of hexosaminidase activity at 1 to 100 uM after 24 to 72 hrs; type: functional, cell-based
Method in brief: (§2)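 Cells kept as for H441 but in RPMI 1640 with 5% heat-inactivated FBS and gentamicin 50 μg/ml; 10×10^3 cells/well seeded, attached overnight. Compounds in DMSO (0.1% final) at 1, 10, 25, 100 μM for 24, 48 and 72 h. Remaining cells read by hexosaminidase activity (substrate in citrate pH 5, 30 min 37 °C, glycine/EDTA pH 10.4 stop, A405) as percent of DMSO control; triplicate, repeated at least twice.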

MIA PaCa-2 = assay: Antiproliferative activity against human MIAPaCa2 cells assessed as decrease of hexosaminidase activity at 1 to 100 uM after 24 to 72 hrs; type: functional, cell-based; method in brief: as §2
NCI-H441 [5] = assay: Induction of autophagy in human H441 cells assessed as double-membrane pre-autophagosomal structures containing cell organelles at 1 to 10 uM after 24 hrs by transmission electron microscopic analysis; type: functional, cell-based; method in brief: as §1
NCI-H441 [6] = assay: Induction of autophagy in human H441 cells assessed as peri-nuclear accumulation of cell organelles at 1 to 10 uM after 24 by transmission electron microscopic analysis; type: functional, cell-based; method in brief: as §1
PANC-1 = assay: Antiproliferative activity against human PANC1 cells assessed as decrease of hexosaminidase activity at 1 to 100 uM after 24 to 72 hrs; type: functional, cell-based; method in brief: as §2
NCI-H441 [7] = assay: Induction of autophagosome formation in human H441 cells at 10 uM after 24 using monodansylcadaverine staining by fluorescent microscopic analysis; type: functional, cell-based
Method in brief: (§3)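 H441 cells labeled with the autophagic-vacuole marker monodansylcadaverine after treatment and examined by fluorescence microscopy; autophagy inhibition tested with 3-methyladenine.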

NCI-H441 [8] = assay: Induction of apoptosis in human H441 cells assessed as caspase 3 activation by immunoblotting; type: functional, cell-based
NCI-H441 [9] = assay: Induction of autophagosome formation in human H441 cells at 10 uM after 24 using monodansylcadaverine staining by fluorescent microscopic analysis in presence of 3-methyladenine; type: functional, cell-based; method in brief: as §3
NCI-H441 [10] = assay: Induction of autophagy in human H441 cells assessed as large single-walled autophagic vacuoles at 1 to 10 uM after 24 by transmission electron microscopic analysis; type: functional, cell-based; method in brief: as §1
NCI-H441 [11] = assay: Induction of autophagy in human H441 cells assessed as blebbing of nuclear membrane at 1 to 10 uM after 24 by transmission electron microscopic analysis; type: functional, cell-based; method in brief: as §1
NCI-H441 [12] = assay: Induction of autophagy in human H441 cells assessed as peri-nuclear accumulation of mitochondria at 1 to 10 uM after 24 by transmission electron microscopic analysis; type: functional; method in brief: as §1
NCI-H441 [13] = assay: Induction of apoptosis in human H441 cells assessed as caspase cleavage by immunoblotting; type: functional, cell-based

SMILES | IC50 [1] [µM] | other results
O=C1/C(=C/c2ccccc2F)CN(C(=O)C2CCCCC2C(=O)O)C/C1=C\c1ccccc1F (configuration not stated) | 55 | 
O=C1/C(=C/c2cccc(Cl)c2)CNC/C1=C\c1cccc(Cl)c1 | 50 | 
O=C1/C(=C/c2ccccc2F)CN(C(=O)c2ccccc2C(=O)O)C/C1=C\c1ccccc1F | 56 | 
Cc1ccc(S(=O)(=O)N2C/C(=C\c3ccccc3F)C(=O)/C(=C/c3ccccc3F)C2)cc1 | 50 | 
O=C1/C(=C/c2ccc(Cl)cc2)CNC/C1=C\c1ccc(Cl)cc1 | 87 | 
O=C(O)/C=C\C(=O)N1C/C(=C\c2ccccc2Cl)C(=O)/C(=C/c2ccccc2Cl)C1 | 1 | Activity (NCI-H441 [2]): inactive; Activity (NCI-H441 [3]): inactive; Activity (NCI-H441 [4]): inactive; Activity (PC-3): Active; Activity (MIA PaCa-2): Active; Activity (NCI-H441 [5]): Active; Activity (NCI-H441 [6]): Active; Activity (PANC-1): Active; Activity (NCI-H441 [7]): Active; Activity (NCI-H441 [8]): inactive; Activity (NCI-H441 [9]): inactive; Activity (NCI-H441 [10]): Active; Activity (NCI-H441 [11]): Active; Activity (NCI-H441 [12]): Active; Activity (NCI-H441 [13]): inactive
CN(C)c1ccc(/C=C2\CNC/C(=C\c3ccc(N(C)C)cc3)C2=O)cc1 | 101 | 
CCCCCCCCCCCCCCCCNC(=O)CCC(=O)N1C/C(=C\c2ccccc2F)C(=O)/C(=C/c2ccccc2F)C1 | 64 | 
CCCCCCCCCC/C=C/C(CC(=O)O)C(=O)N1C/C(=C\c2ccccc2F)C(=O)/C(=C/c2ccccc2F)C1 (configuration not stated) | 58 | 
CC(=O)N1C/C(=C\c2ccccc2F)C(=O)/C(=C/c2ccccc2F)C1 | 54 | 
O=C1/C(=C/c2ccccc2[N+](=O)[O-])CNC/C1=C\c1ccccc1[N+](=O)[O-] | 93 | 
O=C1/C(=C/c2ccccc2)CNC/C1=C\c1ccccc1 | 12 | 
O=C(CCC(=O)N1C/C(=C\c2ccccc2F)C(=O)/C(=C/c2ccccc2F)C1)N[C@@H]1[C@@H](O)[C@H](O)[C@@H](CO)O[C@H]1O | 79 | 
O=CN1C/C(=C\c2ccccc2F)C(=O)/C(=C/c2ccccc2F)C1 | 49 | 
O=C(CN1C/C(=C\c2ccccc2F)C(=O)/C(=C/c2ccccc2F)C1)NCc1ccc(F)cc1 | 46 | 
O=C(O)CCC(=O)N1C/C(=C\c2ccccc2F)C(=O)/C(=C/c2ccccc2F)C1 | 69 | 
O=C1/C(=C/c2ccccc2Br)CNC/C1=C\c1ccccc1Br | 6 | 
O=C(O)/C=C/C(=O)N1C/C(=C\c2ccccc2F)C(=O)/C(=C/c2ccccc2F)C1 | 29 | 
CCCCCCCCCCCC/C=C/C(CC(=O)O)C(=O)N1C/C(=C\c2ccccc2F)C(=O)/C(=C/c2ccccc2F)C1 (configuration not stated) | 47 | 
CCCCCCCCCCCCCCCC/C=C/C(CC(=O)O)C(=O)N1C/C(=C\c2ccccc2F)C(=O)/C(=C/c2ccccc2F)C1 (configuration not stated) | 84 | 
O=C1/C(=C/c2ccc(F)cc2)CNC/C1=C\c1ccc(F)cc1 | 45.7 | 
O=C1/C(=C/c2ccccc2Cl)CNC/C1=C\c1ccccc1Cl | 5 | 
O=C(O)CCCC(=O)N1C/C(=C\c2ccccc2F)C(=O)/C(=C/c2ccccc2F)C1 | 60 | 
O=C1/C(=C/c2ccccc2F)CNC/C1=C\c1ccccc1F | 44 | Activity (NCI-H441 [3]): inactive; Activity (NCI-H441 [5]): Active; Activity (NCI-H441 [6]): Active; Activity (NCI-H441 [7]): Active; Activity (NCI-H441 [9]): inactive; Activity (NCI-H441 [10]): Active; Activity (NCI-H441 [11]): Active; Activity (NCI-H441 [12]): Active
